# In ChEMBL document CHEMBL1125286, “Zatosetron, a potent, selective, and long-acting 5HT3 receptor antagonist: synthesis and structure-activity relationships” (J Med Chem, 1992):
# Legend:
# [1] = target: T1, Serotonin 3 (5-HT3) receptor (Rattus norvegicus) (UniProt P35563+Q9JJ16); test: 5-hydroxytryptamine 3 receptor antagonistic activity measured by inhibition of 5-HT-induced bradycardia (iv administration 10 ug/kg dose in urethane-anesthetized rats); assay type: functional, organism-based
# Summary of the method: (§1)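 Urethane-anesthetized rats. First 5HT challenge 30 μg/kg iv gives a transient bradycardia. Once heart rate is back at steady state (≤5 min), test compound or saline goes in via the femoral vein. 5HT 30 μg/kg iv is repeated 15 min later. % inhibition is the difference between first and second bradycardia at peak, each animal its own control. Means ± SEM, groups of 3–16 rats.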
# [2] = target: T1, Serotonin 3 (5-HT3) receptor (Rattus norvegicus); test: 5-hydroxytryptamine 3 receptor antagonistic activity was measured by the inhibition of 5H+ T-induced bradycardia after iv administration of 1000 ug/kg dose in urethane-anesthetized rats; assay type: functional, organism-based; summary of the method: as §1
# [3] = target: T1, Serotonin 3 (5-HT3) receptor (Rattus norvegicus); test: 5-hydroxytryptamine 3 receptor antagonistic activity was measured by the inhibition of 5H+ T-induced bradycardia after iv administration of 3 ug/kg dose in urethane-anesthetized rats; assay type: functional, organism-based
# Summary of the method: (§2)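 Urethane-anesthetized rats; antagonist or saline given iv via femoral vein after heart rate settled (≤5 min) from an initial 5HT challenge (30 µg/kg iv). 5HT was given again 15 min later. Peak bradycardia measured, each rat its own control; % inhibition = difference between first and second responses. Groups of 3–16 rats, means ± SEM.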
# [4] = target: T1, Serotonin 3 (5-HT3) receptor (Rattus norvegicus); test: Compound was tested for the inhibition of 5-HT-induced bradycardia after intravenous administration of 30 ug/kg dose in urethane-anesthetized rats; assay type: functional, organism-based; summary of the method: as §1
# [5] = target: T1, Serotonin 3 (5-HT3) receptor (Rattus norvegicus); test: 5-hydroxytryptamine 3 receptor antagonistic activity as inhibition of 5-HT-induced bradycardia after iv administration of 100 ug/kg dose in urethane-anesthetized rats; assay type: functional, organism-based; summary of the method: as §1
# [6] = target: T1, Serotonin 3 (5-HT3) receptor (Rattus norvegicus); test: Compound was tested for the inhibition of 5-HT-induced bradycardia after peroral administration of 10 ug/kg dose in urethane-anesthetized rats; assay type: functional, organism-based
# Summary of the method: (§3)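 Fasted rats gavaged (5 mL/kg) with antagonist or vehicle (distilled water). Urethane anesthesia and surgical preparation followed, 15–20 min before 5HT challenge. 5HT 30 µg/kg iv given 1 h after dosing, with vehicle-treated rats as controls. Peak % inhibition of bradycardia in groups of 3–11, means ± SEM.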
# [7] = target: T1, Serotonin 3 (5-HT3) receptor (Rattus norvegicus); test: Compound was tested for the inhibition of 5-HT-induced bradycardia after intravenous administration of 1 ug/kg dose in urethane-anesthetized rats; assay type: functional, organism-based; summary of the method: as §2
# [8] = target: T1, Serotonin 3 (5-HT3) receptor (Rattus norvegicus); test: Compound was tested for the inhibition of 5-HT-induced bradycardia after peroral administration of 0.3 mg/kg at 6 hours in urethane-anesthetized rats; assay type: functional, organism-based; parameters: dose 0.3 mg/kg; settings: at 0.3 mg/kg
# Summary of the method: (§4)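 Duration study. Antagonist or vehicle is given by oral gavage to conscious rats. Rats are then urethane-anesthetized, surgically prepared and challenged with 5HT 0.03 mg/kg iv at the stated time after dosing. Peak inhibition of bradycardia is measured against vehicle-treated controls. Means ± SEM, groups of 3–11 rats.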
# [9] = target: T1, Serotonin 3 (5-HT3) receptor (Rattus norvegicus); test: Compound was tested for the inhibition of 5-HT-induced bradycardia after peroral administration of 0.3 mg/kg at 0.5 hours in urethane-anesthetized rats; assay type: functional, organism-based; parameters: dose 0.3 mg/kg; settings: at 0.3 mg/kg; summary of the method: as §4
# [10] = target: T1, Serotonin 3 (5-HT3) receptor (Rattus norvegicus); test: Compound was tested for the inhibition of 5-HT-induced bradycardia after peroral administration of 1000 ug/kg dose in urethane-anesthetized rats; assay type: functional, organism-based; summary of the method: as §3
# [11] = target: T1, Serotonin 3 (5-HT3) receptor (Rattus norvegicus); test: Compound was tested for the inhibition of 5-HT-induced bradycardia after peroral administration of 0.3 mg/kg at 3 hours in urethane-anesthetized rats; assay type: functional, organism-based; parameters: dose 0.3 mg/kg; settings: at 0.3 mg/kg; summary of the method: as §4
# [12] = target: T1, Serotonin 3 (5-HT3) receptor (Rattus norvegicus); test: Compound was tested for the inhibition of 5-HT-induced bradycardia after peroral administration of 0.3 mg/kg at 1 hour in urethane-anesthetized rats; assay type: functional, organism-based; parameters: dose 0.3 mg/kg; settings: at 0.3 mg/kg; summary of the method: as §4
# [13] = target: T1, Serotonin 3 (5-HT3) receptor (Rattus norvegicus); test: Compound was tested for the inhibition of 5-HT-induced bradycardia after peroral administration of 100 ug/kg dose in urethane-anesthetized rats; assay type: functional, organism-based; summary of the method: as §3
# [14] = target: T1, Serotonin 3 (5-HT3) receptor (Rattus norvegicus); test: Compound was tested for the inhibition of 5-HT-induced bradycardia after peroral administration in urethane-anesthetized rats
# [15] = target: T1, Serotonin 3 (5-HT3) receptor (Rattus norvegicus); test: Inhibition of 5-HT-induced bradycardia by 5-hydroxytryptamine 3+; assay type: functional
compound,measurement,setting,value
CC1Cc2cccc(C(=O)OC3CC4CCC(C3)N4C)c2O1 (configuration not stated),inhibition,[1],30.6%
Cc1cc2cccc(C(=O)OC3CC4CCC(C3)N4C)c2o1 (configuration not stated),inhibition,[1],7.3%
CN1[C@@H]2CC[C@H]1C[C@H](OC(=O)c1ccccc1)C2,inhibition,[2],88.1%
CN1C2CCC1CC(NC(=O)c1cccc3c1CC(C)(C)O3)C2 (configuration not stated),inhibition,[1],2.1%
CN1C2CCC1CC(NC(=O)c1ccc3c(c1)OC(C)(C)C3)C2 (configuration not stated),inhibition,[1],0%
Cc1cc2c(c(C(=O)NC3CC4CCC(C3)N4C)c1)OC(C)(C)C2 (configuration not stated),inhibition,[3],11.2%
same,inhibition,[1],87.1%
CC1Oc2c(C(=O)OC3CC4CCC(C3)N4C)cccc2C1C (stereo in doubt; 27),inhibition,[4],47.3%
same,inhibition,[3],35.6%
same,inhibition,[1],32.7%
CN1C2CCC1CC(NC(=O)c1cc(O)cc3c1OC(C)(C)C3)C2 (configuration not stated),inhibition,[1],54.7%
CC1Cc2cccc(C(=O)NC3CC4CCC(C3)N4C)c2O1 (configuration not stated),inhibition,[1],22.3%
same,inhibition,[5],87.6%
CN1C2CCC1CC(OC(=O)c1cccc3c1Cc1ccccc1-3)C2 (configuration not stated),inhibition,[2],51%
CN1[C@@H]2CC[C@H]1C[C@@H](NC(=O)c1cc(Cl)cc3c1OC(C)(C)C3)C2 (stereo in doubt; 50),inhibition,[3],25.9%
same,inhibition,[1],67.1%
CN1C2CCC1CC(OC(=O)c1cccc3c1OC(C)(C)C3)C2 (configuration not stated),inhibition,[3],20.8%
same,inhibition,[1],38%
CN1[C@@H]2CC[C@H]1C[C@@H](OC(=O)c1c[nH]c3ccccc13)C2,inhibition,[6],0.1%
same,inhibition,[7],20.1%
same,inhibition,[8],17.4%
same,inhibition,[3],54.2%
same,inhibition,[9],86.6%
same,inhibition,[5],70.6%
same,inhibition,[10],85%
same,inhibition,[11],65.2%
same,inhibition,[12],77.4%
same,inhibition,[13],39.8%
same,ED50,[14],0.127 mg/kg
same,ED50,[15],0.0031 mg/kg
CN1C2CCC1CC(NC(=O)c1c(Cl)ccc3c1OC(C)(C)C3)C2 (configuration not stated),inhibition,[1],0.8%
Cc1cc2c(c(C(=O)OC3CC4CCC(C3)N4C)c1)OCC2 (configuration not stated),inhibition,[1],28.8%
same,inhibition,[5],67.2%
CC1Cc2cc(F)cc(C(=O)OC3CC4CCC(C3)N4C)c2O1 (configuration not stated),inhibition,[1],32.2%
CN1C2CCC1CC(CC(=O)c1ccccc1)C2 (configuration not stated),inhibition,[5],31.3%
Cc1coc2c(C(=O)OC3CC4CCC(C3)N4C)cccc12 (configuration not stated),inhibition,[1],7.7%
COc1cc2c(c(C(=O)OC3CC4CCC(C3)N4C)c1)OC(C)C2 (configuration not stated),inhibition,[1],4.1%
